Assay outcomes: PubChem BioAssay, Columbia University Molecular Screening Center
This excerpt belongs to a sample that is enriched for hits.
INS promoter act: TRM-6 insulin promoter activation; 130,000 tested, 0.81% active; TRM-6 cells, insulin promoter eGFP reporter, imaging; plate-scaled: unstimulated 0, stimulated control 100; activation, % at 2 µM;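 active = activation at 2 µM above a set limit, confirmed on inspection of the cell images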;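 note: share of cells whose green reporter signal exceeds an intensity cutoff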
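System: human fetal islet-derived TRM-6 cells with tamoxifen-inducible insulin promoter–eGFP reporter; input: seeding density of 1,000 cells per well; buffer or medium: Low-glucose (5.5 mM) medium with tamoxifen; incubation: compound exposure 48 h, 37 °C; measured by: high-content imaging of fixed cells with Hoechst nuclear stain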
* = called active by the depositor; [ ] = remark or other dose.

SMILES | INS promoter act
Cc1ccc(N(C(=O)Cn2nnc(-c3ccccc3)n2)C(C(=O)NC2CCCCC2)c2ccccn2)cc1C (stereo unspecified) | 344*
COn1c(SCc2ccc(Cl)cc2)nc2ccccc2c1=O | 77*
O=C(Nc1nnc(-c2cccs2)o1)c1ccc(S(=O)(=O)N2CCOCC2)cc1 | 6
CSc1nsc(/C=C/Nc2ccc(O)cc2C)c1C#N | 809*
O=c1cc(NS(=O)(=O)c2ccccc2)nc(SCc2ccc(Cl)cc2)[nH]1 | -8
O=C1CC(C(=O)O)S/C(=N\NC(=O)c2ccc(F)cc2)N1 (stereo unspecified) | 0
Cc1[nH]n(-c2ccccc2)c(=S)c1C=Nc1ccc([N+](=O)[O-])cc1 | 0
CCOC(=O)C1CCN(C(=O)Cc2cccs2)CC1 | 7
C=CCn1c(SCc2ccc(C#N)cc2)nnc1-c1cccc(OC)c1 | 164*
CCc1ccccc1N(C1=NCCCS1)S(=O)(=O)c1ccc(C(C)(C)C)cc1 | 8
COC(=O)c1ccc(-c2ccco2)n1Cc1nc(-c2ccc(OC)c(OC)c2)oc1C | 0
CCOc1ccc(NS(=O)(=O)c2ccc(NC(=S)NC(C)=O)cc2)cc1 | 7
CCC(C)(C)NC(=O)C(c1cccn1C)N(C(=O)Cn1nnc2ccccc21)c1ccc(OC)cc1OC (stereo unspecified) | 170
CC1Cc2ccccc2N1C(=O)CO/N=C/c1ccc(OC(F)F)cc1 (stereo unspecified) | 7
COC(=O)C(C(=O)NCC1CCCO1)C1CCCCCC1 (stereo unspecified) | -8
c1ccc(Cn2nnnc2C(c2cccnc2)N2CCN(C3CCCCC3)CC2)cc1 (stereo unspecified) | -4
COc1ccc(CCNC(=O)CSc2ncn[nH]2)cc1 | -86
CN1CC=C2C(C#N)=C(N)C(C#N)(C#N)[C@H](c3cccs3)[C@H]2C1 | 108
O=C(CCCN1C(=O)CCC1=O)Nc1ccc2c(c1)OCCO2 | 118
CCOc1ccc(N(C(=O)Cn2nnc3ccccc32)C(C(=O)NC(C)(C)CC)c2cccn2C)cc1 (stereo unspecified) | 462*
CC(C)(C)C1CCc2c(C(=O)NNC(=O)CCC(=O)O)csc2C1 (stereo unspecified) | -7
CN(CCOc1ccccc1)CC(=O)Nc1cc([N+](=O)[O-])ccc1Cl | 9
CC(C)(C)OC(=O)N[C@@H](Cc1ccccc1)c1nnc(SCC(=O)c2ccc(Cl)cc2)o1 | 507*
O=C(Oc1ccc(C(=S)N2CCOCC2)cc1)c1ccccc1 | -6
CCOC(Cn1cc(C)c(=O)[nH]c1=O)OCC | 8
SMILES | INS promoter act
c1ccc2c(c1)CCN(Cc1nnnn1Cc1ccc3c(c1)OCO3)C2 | -7
Cc1ccc(Nc2nc(N)c([N+](=O)[O-])c(N3CCC(C)CC3)n2)cc1C | 529*
Cc1ccc(/C=N/NC(=O)c2cc(C3CC3)nc3ccccc23)o1 | 7
O=P(OC1CCCCC1)(OC1CCCCC1)C(O)c1ccccc1 (stereo unspecified) | 104*
CO/C([O-])=N/c1c[n+](-c2ccc(Cl)cc2)no1 | -9
Cc1cc(O)ccc1NC(=O)CCN1C(=O)c2ccc([N+](=O)[O-])cc2C1=O | 4
CCC1=Nc2cc(C(=O)O)ccc2Sc2ccccc21 | -2
Cc1noc(C)c1CSc1nc2ccccc2s1 | 3
CC(C)(C)C1CCC(OC(=O)C[N+]2(C)CCCCC2)CC1 (stereo unspecified) | 200*
CCOc1ccccc1C1NC(=O)NC(C)=C1C(=O)OC1CCCC1C (stereo unspecified) | 5
COc1ccc(NC(=O)CN2c3cccc4cccc(c34)S2(=O)=O)cc1 | 8
Cc1cccc(N2C(=O)NC3(CCCCC3)C2=O)c1 | 78*
COc1ccc(N2C(=O)c3ccc(C(=O)OC(C)C)cc3C2=O)cc1 | -64
Cc1ccccc1C(=O)NNC(=O)/C=C/c1ccccc1 | -6
Cc1ccc(-c2nnn(CC(=O)N(CC3CCCO3)C(C(=O)NC3CCCC3)c3ccc(O)cc3)n2)o1 (stereo unspecified) | 7
C=C(C)CC1(NC(C)c2ccccc2)CCCCC1 (stereo unspecified) | 7
N#Cc1c(C(F)(F)F)cc(-c2ccccc2)nc1SCc1nc(N)nc(N2CCOCC2)n1 | 251*
C#C[C@]1(O)CC[C@H]2[C@@H]3CCc4cc(OC)ccc4[C@H]3CC[C@@]21C | -5
Cc1nc2ccccn2c1C(=O)N=Nc1c(O)[nH]c2ccccc12 | -6
Cc1ccccc1C(=O)NC(=S)Nc1ccccc1N1CCCC1 | -3
CCOC(=O)c1ccc(N2C(=O)c3n[nH]c(-c4ccco4)c3C2c2cccc([N+](=O)[O-])c2)cc1 (stereo unspecified) | -3
CN1CCN(NC(=O)c2cc(S(=O)(=O)N3CCOCC3)c(Cl)cc2Cl)CC1 | -3
Cc1cc(C)c(S(=O)(=O)NCC2CCC(C(=O)NCCCN3CCOCC3)CC2)c(C)c1 (stereo unspecified) | 4
O=C(CSc1nc2ccsc2c(=O)n1Cc1ccc(C(=O)O)cc1)NCC1CCCO1 (stereo unspecified) | 6
Cc1c(N2C(=O)/C(=C\c3ccc(N(C)C)cc3)N(C)C2=S)c(=O)n(-c2ccccc2)n1C | 139
SMILES | INS promoter act
CCN1CCc2c(OCC(=O)Nc3ccc4c(c3)OCCO4)cccc2C1=O | 5
COc1ccc(S(=O)(=O)Nc2ccccc2C)cc1 | 4
Cc1ccc(S(=O)(=O)NNC(=O)C2Cc3c(ccc4ccccc34)O2)cc1 (stereo unspecified) | -4
C=C(C)C1CC=C(C)/C(=N\NC(=S)Nc2ccc(C)cc2)C1 (stereo unspecified) | -6
S=C(Nc1ccc(Cl)cc1)c1sc(N2CCCCC2)nc1N1CCOCC1 | 8
CC(=O)N(C)c1ccc(NC(=O)c2ccco2)cc1 | -3
CCN(CC)S(=O)(=O)c1ccc(OC)c(NC(=O)Cn2cnc3c2c(=O)n(C)c(=O)n3C)c1 | 0
CC(C)NC(=O)/C(C#N)=C\c1ccc(N(C)C)o1 | 560*
CN(Cc1ccccc1)Cc1nc2c([nH]1)c(=O)n(C)c(=O)n2C | 105*
O=C(Nc1ccc2c(c1)OCO2)c1ccc(CN2CCOCC2)cc1 | 8
Nc1ccc2c3c(cccc13)C(=O)N(c1ccccc1)C2=O | 165
CCCCCCCCCCCCCCCC(=O)OC[C@H](COP(=O)([O-])OCC[N+](C)(C)C)OC(=O)CCCCCCCCCCCCCCC | -5
O=C(O)CC1SC(=Nc2ccccc2)N(c2ccccc2)C1=O (stereo unspecified) | 4
Cc1ccc2sc(-c3ccc(NC(=O)/C=C\C(=O)O)cc3)nc2c1 | -3
Cc1nn(C)c(Cl)c1C(N)=O | 0
Nc1c(C(=O)Nc2ccc(S(=O)(=O)N3CCCC3)cc2)sc2nc3ccc(OC(F)(F)F)cc3cc12 | 231*
CN(C)C(=O)CN(c1ccc2c(c1)OCO2)S(C)(=O)=O | -71
Cc1cc(C)c(S(C)(=O)=O)c(N(C)N)n1 | -75
O=C(CCSc1nc2ccccc2s1)N/N=C/c1c(O)ccc2ccccc12 | 4
CN(C)S(=O)(=O)c1cccc(C(=O)Nc2ccccc2)c1 | 7
CCOc1ccc(NC(=O)CCn2cccc2)cc1 | -73
COc1ccc(C(=O)Nc2ccc3c4c(cccc24)CC3)cc1 | -100
CCNC(=O)c1ccccc1CCc1ccccc1 | 5
CCOC(=O)CC(NC(=O)c1cccc2c1C(=O)N(Cc1cccnc1)C2)c1ccc(OCC)c(OC)c1 (stereo unspecified) | -7
CC(C)(C)NC(=O)/C(=C\c1ccccc1F)NC(=O)c1ccc([N+](=O)[O-])cc1 | 0
O=C(Oc1ccc(NC2=NS(=O)(=O)c3ccccc32)cc1)c1cccnc1 | 0
COc1ccc(-c2nnc(SCC(=O)Nc3ccccc3OC)o2)cc1 | 5
COCCCNC(=S)N1CCC(NC(=O)c2ccco2)CC1 | -3
Cc1c(C(=O)N2CCc3ccccc32)cnn1C | 0
CCOc1ccc(NC(=O)C2CCCN(C(=O)NCc3ccccc3)C2)cc1 (stereo unspecified) | 493*
